Measurements: ChEMBL document CHEMBL1151934, “Exploration and optimization of substituted triazolothiadiazines and triazolopyridazines as PDE4 inhibitors” (Bioorg Med Chem Lett, 2009)
Each block holds one compound with its values, some of them ahead of it. Activity calls are given as the source filed them. The rule behind the calls is not given here.

Columns and labels:
[1] = target: cGMP-specific 3',5'-cyclic phosphodiesterase (Homo sapiens) (UniProt O76074); assay: Inhibition of PDE5A1 at 10 uM
[2] = target: Dual specificity calcium/calmodulin-dependent 3',5'-cyclic nucleotide phosphodiesterase 1A (Homo sapiens) (UniProt P54750); assay: Inhibition of PDE1A at 10 uM
[3] = Intrinsic clearance in rat microsomes; assay type: ADME, Microsome
[4] = target: T1, Dual specificity calcium/calmodulin-dependent 3',5'-cyclic nucleotide phosphodiesterase 1B (Homo sapiens, UniProt Q01064); assay: Inhibition of PDE1B at 10 uM
T1 sequence (Q01064 whole entry, the tested form may be a part): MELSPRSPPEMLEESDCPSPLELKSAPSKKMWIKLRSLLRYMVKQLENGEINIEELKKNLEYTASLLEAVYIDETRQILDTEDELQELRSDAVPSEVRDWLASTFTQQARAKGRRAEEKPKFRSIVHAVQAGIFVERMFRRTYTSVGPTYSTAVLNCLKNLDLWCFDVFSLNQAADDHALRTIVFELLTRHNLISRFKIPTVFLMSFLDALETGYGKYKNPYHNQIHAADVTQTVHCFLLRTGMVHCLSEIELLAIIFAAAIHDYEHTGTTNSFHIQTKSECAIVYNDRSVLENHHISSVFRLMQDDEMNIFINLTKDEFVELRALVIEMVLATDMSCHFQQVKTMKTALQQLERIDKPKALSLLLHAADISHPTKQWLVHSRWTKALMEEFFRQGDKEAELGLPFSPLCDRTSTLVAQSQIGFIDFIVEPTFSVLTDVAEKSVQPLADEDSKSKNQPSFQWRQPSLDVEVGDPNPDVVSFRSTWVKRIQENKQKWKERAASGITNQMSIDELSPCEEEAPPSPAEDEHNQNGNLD

[5] = target: Beta-2 adrenergic receptor (Homo sapiens) (UniProt P07550); assay: Inhibition of beta2 adrenergic receptor expressed in HEK293 cells co-transfected with PKA fragments Reg-F[1] and cat-F[2]-fused renilla luciferase assessed as effect on receptor regulated increase in cAMP accumulation at 100 uM after 30 mins by protein-fragment complementation assay; assay type: functional, cell-based
Beta-2 adrenergic receptor (Homo sapiens), sequence (P07550 whole entry, looked up, the tested form may be a part): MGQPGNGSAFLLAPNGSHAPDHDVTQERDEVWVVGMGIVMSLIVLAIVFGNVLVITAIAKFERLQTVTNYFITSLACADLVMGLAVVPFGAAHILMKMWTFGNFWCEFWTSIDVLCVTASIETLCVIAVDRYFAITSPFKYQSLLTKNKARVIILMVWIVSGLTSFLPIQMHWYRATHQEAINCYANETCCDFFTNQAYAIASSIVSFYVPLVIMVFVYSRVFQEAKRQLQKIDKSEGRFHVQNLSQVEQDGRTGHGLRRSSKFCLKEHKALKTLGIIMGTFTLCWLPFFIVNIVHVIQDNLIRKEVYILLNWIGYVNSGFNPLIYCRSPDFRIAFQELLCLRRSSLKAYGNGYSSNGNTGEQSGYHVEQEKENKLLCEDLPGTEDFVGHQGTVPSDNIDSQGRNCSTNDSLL
Outline: (§1)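 Stable β2AR-HEK293 cells grown in DMEM with 10% fetal bovine serum and transiently transfected with the Rluc PCA PKA reporter. Compounds added 48 h after transfection. Medium exchanged for PBS and bioluminescence read on a luminometer immediately after treatment.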

[6] = target: T2, Dual specificity calcium/calmodulin-dependent 3',5'-cyclic nucleotide phosphodiesterase 1C (Homo sapiens, UniProt Q14123); assay: Inhibition of PDE1C at 10 uM
T2 sequence (Q14123 whole entry, the tested form may be a part): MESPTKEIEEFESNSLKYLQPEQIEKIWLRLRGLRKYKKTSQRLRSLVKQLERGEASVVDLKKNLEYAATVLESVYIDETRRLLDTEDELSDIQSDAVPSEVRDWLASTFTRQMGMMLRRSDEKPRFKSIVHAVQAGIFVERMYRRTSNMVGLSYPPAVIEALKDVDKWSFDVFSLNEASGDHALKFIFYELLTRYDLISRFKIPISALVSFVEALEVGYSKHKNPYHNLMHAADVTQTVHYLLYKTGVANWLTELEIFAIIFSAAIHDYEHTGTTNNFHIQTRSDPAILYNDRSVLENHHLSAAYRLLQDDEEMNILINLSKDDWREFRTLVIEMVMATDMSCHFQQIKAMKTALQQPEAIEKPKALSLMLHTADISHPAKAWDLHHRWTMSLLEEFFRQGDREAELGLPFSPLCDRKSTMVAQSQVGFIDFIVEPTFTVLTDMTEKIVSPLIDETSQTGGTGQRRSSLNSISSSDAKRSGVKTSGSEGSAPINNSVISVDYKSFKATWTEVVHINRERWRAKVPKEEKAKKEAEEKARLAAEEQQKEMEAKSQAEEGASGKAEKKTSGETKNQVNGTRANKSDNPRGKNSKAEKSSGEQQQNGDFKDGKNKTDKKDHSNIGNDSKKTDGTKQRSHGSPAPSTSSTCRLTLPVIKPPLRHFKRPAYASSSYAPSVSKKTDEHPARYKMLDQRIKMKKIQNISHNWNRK

[7] = target: Beta-2 adrenergic receptor (Homo sapiens) (UniProt P07550); assay: Inhibition of beta2 adrenergic receptor expressed in HEK293 cells co-transfected with PKA fragments Reg-F[1] and cat-F[2]-fused renilla luciferase assessed as effect on receptor regulated increase in cAMP accumulation at 10 uM after 30 mins by protein-fragment complementation assay; assay type: functional, cell-based; outline: as §1
[8] = Inhibition of PDE4 expressed in HEK293 cells coexpressing G-protein coupled receptor and cyclic nucleotide gated ion channel by fluorescence assay; assay type: cell-based
Outline: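 PDE4-expressing reporter cells plated at 1000 cells/well in DMEM with penicillin/streptomycin and 2%, 5%, 10% or 20% fetal calf serum, 12 hr at 37 °C, 5% CO₂. Membrane potential dye 1 hr at room temperature, then compound pin-transferred from DMSO serial dilutions (final DMSO under 0.5%). Tested in duplicate.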

[9] = Metabolic stability in rat assessed as half life; assay type: ADME, organism-based; details: in vivo
[10] = target: cGMP-dependent 3',5'-cyclic phosphodiesterase (Homo sapiens) (UniProt O00408); assay: Inhibition of PDE2A at 10 uM
[11] = target: Beta-2 adrenergic receptor (Homo sapiens) (UniProt P07550); assay: Inhibition of beta2 adrenergic receptor expressed in HEK293 cells co-transfected with PKA fragments Reg-F[1] and cat-F[2]-fused renilla luciferase assessed as dissociation of PKA fragments after 2 mins by real time kinetic study relative to inverse agonist ICI-118551; assay type: functional, cell-based
Outline: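 Stable β2AR-HEK293 cells grown in DMEM with 10% fetal bovine serum and transiently transfected with plasmids carrying the Rluc PCA PKA reporter (FuGENE-6). Cells were treated with compounds 48 h after transfection. Immediately after treatment, the medium was exchanged for PBS and bioluminescence was read on a luminometer.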

[12] = target: T3, cGMP-inhibited 3',5'-cyclic phosphodiesterase 3A (Homo sapiens, UniProt Q14432); assay: Inhibition of PDE3A at 10 uM
T3 sequence (Q14432 whole entry): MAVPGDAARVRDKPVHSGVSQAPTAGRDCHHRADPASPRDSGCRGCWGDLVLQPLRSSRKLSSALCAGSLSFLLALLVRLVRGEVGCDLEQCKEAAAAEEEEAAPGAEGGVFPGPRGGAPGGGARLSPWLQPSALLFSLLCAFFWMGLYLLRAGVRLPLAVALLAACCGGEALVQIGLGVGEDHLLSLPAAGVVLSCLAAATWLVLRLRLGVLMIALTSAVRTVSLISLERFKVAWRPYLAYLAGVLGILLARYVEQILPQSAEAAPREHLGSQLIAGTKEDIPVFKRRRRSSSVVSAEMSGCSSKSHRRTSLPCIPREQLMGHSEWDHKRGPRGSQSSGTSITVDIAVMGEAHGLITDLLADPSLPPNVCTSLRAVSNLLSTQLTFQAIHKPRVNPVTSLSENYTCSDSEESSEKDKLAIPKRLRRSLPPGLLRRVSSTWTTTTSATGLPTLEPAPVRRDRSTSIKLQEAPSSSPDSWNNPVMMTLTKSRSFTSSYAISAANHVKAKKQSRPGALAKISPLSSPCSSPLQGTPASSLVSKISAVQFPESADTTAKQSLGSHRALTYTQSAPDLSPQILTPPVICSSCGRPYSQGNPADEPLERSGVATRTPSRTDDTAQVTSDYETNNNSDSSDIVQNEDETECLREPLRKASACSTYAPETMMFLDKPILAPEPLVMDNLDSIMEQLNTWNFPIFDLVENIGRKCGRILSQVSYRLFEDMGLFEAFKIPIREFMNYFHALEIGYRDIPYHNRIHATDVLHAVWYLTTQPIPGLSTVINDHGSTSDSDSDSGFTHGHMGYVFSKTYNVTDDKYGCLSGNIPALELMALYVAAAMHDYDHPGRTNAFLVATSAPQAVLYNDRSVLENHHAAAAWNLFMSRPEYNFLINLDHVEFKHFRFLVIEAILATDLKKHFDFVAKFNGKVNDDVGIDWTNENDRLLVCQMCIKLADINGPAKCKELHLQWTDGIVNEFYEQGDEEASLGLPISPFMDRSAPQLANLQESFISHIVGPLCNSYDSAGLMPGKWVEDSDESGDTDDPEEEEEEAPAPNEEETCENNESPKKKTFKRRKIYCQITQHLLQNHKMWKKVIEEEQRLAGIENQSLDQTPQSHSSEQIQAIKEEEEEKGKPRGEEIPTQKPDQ

[13] = target: T4, 3',5'-cyclic-AMP phosphodiesterase 7B (Homo sapiens, UniProt Q9NP56); assay: Inhibition of PDE7B at 10 uM
T4 sequence (Q9NP56 whole entry): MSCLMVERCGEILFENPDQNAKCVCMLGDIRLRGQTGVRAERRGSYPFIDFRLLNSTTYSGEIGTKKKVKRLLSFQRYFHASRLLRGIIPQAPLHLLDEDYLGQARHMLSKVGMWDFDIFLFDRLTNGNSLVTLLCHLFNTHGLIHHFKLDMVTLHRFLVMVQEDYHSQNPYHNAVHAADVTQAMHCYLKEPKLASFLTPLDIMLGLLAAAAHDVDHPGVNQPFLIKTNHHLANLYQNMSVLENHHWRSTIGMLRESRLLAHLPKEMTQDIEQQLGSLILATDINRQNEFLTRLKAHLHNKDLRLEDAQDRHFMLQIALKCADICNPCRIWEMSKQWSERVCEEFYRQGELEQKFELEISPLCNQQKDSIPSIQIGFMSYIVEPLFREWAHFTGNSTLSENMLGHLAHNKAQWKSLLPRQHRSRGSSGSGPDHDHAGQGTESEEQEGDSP

[14] = target: T5, High affinity 3',5'-cyclic-AMP phosphodiesterase 7A (Homo sapiens, UniProt Q13946); assay: Inhibition of PDE7A at 10 uM
T5 sequence (Q13946 whole entry): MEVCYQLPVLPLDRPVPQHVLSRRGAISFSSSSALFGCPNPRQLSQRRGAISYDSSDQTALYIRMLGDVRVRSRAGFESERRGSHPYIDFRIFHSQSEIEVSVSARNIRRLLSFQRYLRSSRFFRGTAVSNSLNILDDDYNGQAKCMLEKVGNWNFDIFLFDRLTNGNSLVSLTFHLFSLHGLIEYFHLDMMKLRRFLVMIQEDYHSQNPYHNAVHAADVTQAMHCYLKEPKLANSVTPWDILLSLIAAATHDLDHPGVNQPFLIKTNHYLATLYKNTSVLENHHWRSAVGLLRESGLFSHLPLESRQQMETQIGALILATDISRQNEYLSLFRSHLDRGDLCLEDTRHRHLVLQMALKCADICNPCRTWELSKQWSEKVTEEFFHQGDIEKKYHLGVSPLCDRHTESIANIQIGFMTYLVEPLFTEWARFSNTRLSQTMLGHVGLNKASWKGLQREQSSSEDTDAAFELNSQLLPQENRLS

[15] = target: cGMP-inhibited 3',5'-cyclic phosphodiesterase 3B (Homo sapiens, UniProt Q13370)
[16] = target: T3, cGMP-inhibited 3',5'-cyclic phosphodiesterase 3A
[17] = target: cAMP and cAMP-inhibited cGMP 3',5'-cyclic phosphodiesterase 10A (Homo sapiens, UniProt Q9Y233); assay: Inhibition of PDE10A1
[18] = target: 3',5'-cyclic-AMP phosphodiesterase 4A (Homo sapiens, UniProt P27815); assay: Inhibition of human PDE4A by IMAP fluorescence polarization technology
3',5'-cyclic-AMP phosphodiesterase 4A, sequence (P27815 whole entry, the tested form may be a part): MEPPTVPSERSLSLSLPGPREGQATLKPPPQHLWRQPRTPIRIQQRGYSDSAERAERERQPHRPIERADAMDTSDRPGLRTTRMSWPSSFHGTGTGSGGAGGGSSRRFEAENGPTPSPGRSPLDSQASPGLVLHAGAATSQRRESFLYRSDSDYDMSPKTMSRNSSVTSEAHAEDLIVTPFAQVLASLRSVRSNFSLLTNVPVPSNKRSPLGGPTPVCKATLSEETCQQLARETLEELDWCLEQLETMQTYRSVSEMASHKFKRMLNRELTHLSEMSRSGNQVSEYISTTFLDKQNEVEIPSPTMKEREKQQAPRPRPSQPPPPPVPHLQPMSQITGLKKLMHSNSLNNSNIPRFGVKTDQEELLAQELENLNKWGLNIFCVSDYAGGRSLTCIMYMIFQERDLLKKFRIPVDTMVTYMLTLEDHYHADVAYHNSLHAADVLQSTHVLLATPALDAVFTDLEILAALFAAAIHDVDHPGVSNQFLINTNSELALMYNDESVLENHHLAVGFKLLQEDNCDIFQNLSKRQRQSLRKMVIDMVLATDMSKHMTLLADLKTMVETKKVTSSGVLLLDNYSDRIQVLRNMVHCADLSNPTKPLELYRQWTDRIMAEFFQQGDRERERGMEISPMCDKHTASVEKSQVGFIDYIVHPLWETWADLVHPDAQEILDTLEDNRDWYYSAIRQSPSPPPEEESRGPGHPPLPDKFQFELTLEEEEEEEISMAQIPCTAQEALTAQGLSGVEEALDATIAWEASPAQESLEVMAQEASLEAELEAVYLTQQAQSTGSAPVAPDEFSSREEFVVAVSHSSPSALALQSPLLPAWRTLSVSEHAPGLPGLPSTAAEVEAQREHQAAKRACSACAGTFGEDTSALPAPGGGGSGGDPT

[19] = target: Beta-2 adrenergic receptor (Homo sapiens) (UniProt P07550); assay: (§2) Inhibition of beta2 adrenergic receptor expressed in HEK293 cells co-transfected with PKA fragments Reg-F[1] and cat-F[2]-fused renilla luciferase assessed as effect on receptor regulated PKA activation at 100 uM after 30 mins by protein-fragment complementation assay; assay type: cell-based; outline: as §1
[20] = target: T1, Dual specificity calcium/calmodulin-dependent 3',5'-cyclic nucleotide phosphodiesterase 1B
[21] = target: Beta-2 adrenergic receptor (Homo sapiens) (UniProt P07550); assay: as §2, with “assay in presence of inverse agonist ICI-118551” for “assay”; assay type: functional, cell-based; outline: as §1
[22] = target: T4, 3',5'-cyclic-AMP phosphodiesterase 7B; assay: Inhibition of PDE7B
[23] = target: T2, Dual specificity calcium/calmodulin-dependent 3',5'-cyclic nucleotide phosphodiesterase 1C; assay: Inhibition of PDE1C
[24] = target: T5, High affinity 3',5'-cyclic-AMP phosphodiesterase 7A; assay: Inhibition of PDE7A
[25] = Inhibition of PDE4A1A

IC50 [18]: 20 nM
SMILES: COc1ccc(C2=Nn3c(nnc3-c3ccccc3OC)SC2)cc1OC1CCOC1 (stereo not given)

IC50 [18]: 11 nM
SMILES: COc1ccc(C2=Nn3c(nnc3-c3ccccc3OC)SC2)cc1O[C@@H]1CCOC1

microsomal CLint [3]: > 300 µL/min/mg
half-life [9]: 3 min
SMILES: COc1ccc(OC)c(-c2nnc3n2N=C(c2ccc(OC)c(OC4CCCC4)c2)CS3)c1

IC50 [18]: 35 nM
SMILES: COc1ccc(C2=Nn3c(nnc3-c3ccccc3OC)SC2)cc1OCC1CC1

IC50 [18]: 26 nM
SMILES: COc1ccc(C2=Nn3c(nnc3-c3ccccc3Cl)SC2)cc1OC1CCCC1

IC50 [18]: 33 nM
SMILES: COc1ccc(C2=Nn3c(nnc3-c3ccccc3F)SC2)cc1OC1CCCC1

IC50 [18]: 8.6 nM
SMILES: COc1ccc(C2=Nn3c(nnc3-c3ccccc3F)SC2)cc1O[C@@H]1CCOC1

IC50 [18]: 11 nM
SMILES: COc1ccc(C2=Nn3c(nnc3-c3ccccc3F)SC2)cc1OC1CCOC1 (stereo not given)

IC50 [18]: 32 nM
SMILES: COc1ccc(C2=Nn3c(nnc3-c3ccccc3OC)SC2)cc1OC1CCCC1

The remaining lines, values behind:

SMILES: COc1ccc(OC)c(-c2nnc3n2N=C(c2ccc(OC)c(O[C@@H]4CCOC4)c2)CS3)c1
inhibition [1]: 58%
inhibition [2]: 36%
microsomal CLint [3]: > 300 µL/min/mg
inhibition [4]: 52%
inhibition [5]: Active
inhibition [6]: 49%
inhibition [7]: Active
EC50 [8]: 2.3 nM
half-life [9]: 3 min
inhibition [10]: 68%
inhibition [11]: 25%
inhibition [12]: 56%
inhibition [13]: 43%
inhibition [14]: 48%

SMILES: COc1ccc(OC)c(-c2nnc3n2N=C(c2ccc(OC)c(OCC4CC4)c2)CS3)c1
microsomal CLint [3]: > 300 µL/min/mg
half-life [9]: 3 min

SMILES: COc1ccc(OC)c(-c2nnc3n2N=C(c2ccc(OC)c(OC)c2)CS3)c1
IC50 [15]: 720 nM
IC50 [16]: 1700 nM
microsomal CLint [3]: > 300 µL/min/mg
EC50 [8]: 18.7 nM
half-life [9]: 3 min
IC50 ([17]; read-out: IC50): 823 nM

SMILES: FC(F)Oc1ccc(C2=Nn3c(nnc3-c3ccccc3Cl)SC2)cc1OCC1CC1
IC50 [18]: 37 nM

SMILES: COc1ccccc1-c1nnc2n1N=C(c1ccc(OC(F)F)c(OCC3CC3)c1)CS2
IC50 [18]: 35 nM

SMILES: COc1ccc(OC)c(-c2nnc3n2N=C(c2ccc(OC(F)F)c(OCC4CC4)c2)CS3)c1
microsomal CLint [3]: > 300 µL/min/mg
half-life [9]: 3 min

SMILES: COc1ccc(OC)c(-c2nnc3ccc(-c4ccc(OC)c(O[C@H]5CCOC5)c4)nn23)c1
microsomal CLint [3]: > 300 µL/min/mg
half-life [9]: 3 min

SMILES: COc1ccc(OC)c(-c2nnc3n2N=C(c2ccc(OC)c(OC4CCOC4)c2)CS3)c1 (racemic)
microsomal CLint [3]: > 300 µL/min/mg
half-life [9]: 3 min

SMILES: COc1ccc(C2CNC(=O)C2)cc1OC1CCCC1 (stereo not given) [ROLIPRAM]
inhibition [19]: Active
IC50 [20]: Not Active
inhibition [21]: inactive
IC50 [22]: Not Active
IC50 [23]: Not Active
IC50 [17]: Not Active
IC50 [24]: Not Active

SMILES: Fc1ccccc1-c1nnc2n1N=C(c1ccc(OC(F)F)c(OCC3CC3)c1)CS2
IC50 [18]: 53 nM

SMILES: COc1ccc(C2=Nn3c(nnc3-c3ccccc3Cl)SC2)cc1O[C@@H]1CCOC1
IC50 [18]: 3.8 nM

SMILES: COc1ccc(C2=Nn3c(nnc3-c3ccccc3Cl)SC2)cc1OCC1CC1
IC50 [18]: 21 nM

SMILES: COc1ccc(OC)c(-c2nnc3ccc(-c4ccc(OC)c(O[C@@H]5CCOC5)c4)nn23)c1
inhibition [1]: 51%
IC50 [25]: 0.6 nM
inhibition [2]: 32%
microsomal CLint [3]: > 300 µL/min/mg
inhibition [4]: 56%
inhibition [5]: Active
inhibition [6]: 74%
inhibition [7]: Active
EC50 [8]: 34.2 nM
half-life [9]: 3 min
inhibition [10]: 54%
inhibition [12]: 54%
inhibition [13]: 35%
inhibition [14]: 59%

SMILES: COc1ccc(C2=Nn3c(nnc3-c3ccccc3Cl)SC2)cc1OC1CCOC1 (stereo not given)
IC50 [18]: 9.8 nM
